Values after ≈ are worked out from the molar mass of the structure shown.

The target of one data set is Voltage-gated inwardly rectifying potassium channel KCNH2 (Homo sapiens, UniProt Q12809). Kind of data set: Inhibition of hERG cardiac ion channel.
Conditions: not given
In kind it is toxicity. Put shortly:
(§1)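 hERG channel inhibition was run by a contract lab. […] Determinations were made in duplicate or triplicate (n = 2 or 3).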
A general note: hERG is a cardiac potassium channel; its block is linked to QT prolongation.
With `O=c1ccc2ccc(F)c3c2n1CC3C[C@H]1OC[C@H](NCc2cc3c(nn2)OCCO3)CO1` (stereo not given in full), the IC50 (as a rule, the concentration needed to halve the response being measured) was more than 200 µM.

The subject of another data set is Staphylococcus aureus. Kind of data set: Antibacterial activity against cystic fibrosis isolate Staphylococcus aureus by CLSI method.
Conditions: not given
The class given is functional.
As to `O=c1ccc2ccc(F)c3c2n1CC3C[C@H]1OC[C@H](NCc2cc3c(nn2)OCCO3)CO1` (stereo not given in full), the MIC (commonly the smallest concentration in the dilution series that meets the test's criterion for growth inhibition) came to 1 µg/mL (≈ 2.2 µM).

Another data set concerns Staphylococcus aureus. Kind of data set: Antibacterial activity against Staphylococcus aureus ATCC 29213 by CLSI method. The class given is functional.
Conditions: not given
Compound `O=c1ccc2ccc(F)c3c2n1CC3C[C@H]1OC[C@H](NCc2cc3c(nn2)OCCO3)CO1` (stereo not given in full) showed an MIC of 2 µg/mL (≈ 4.4 µM).

In another data set the test system is Staphylococcus aureus. Kind of data set: Antibacterial activity against methicillin-resistant Staphylococcus aureus USA300 by CLSI method. In kind it is functional.
Conditions: not given
For the compound `O=c1ccc2ccc(F)c3c2n1CC3C[C@H]1OC[C@H](NCc2cc3c(nn2)OCCO3)CO1` (stereo not given in full), inhibition of growth (MIC) required 4 µg/mL (≈ 8.8 µM).

A further data set has as its system Staphylococcus aureus. Kind of data set: Antibacterial activity against Staphylococcus aureus 3527 by CLSI method. The class given is functional.
Conditions: not given
As to `O=c1ccc2ccc(F)c3c2n1CC3C[C@H]1OC[C@H](NCc2cc3c(nn2)OCCO3)CO1` (stereo not given in full), 4 µg/mL (≈ 8.8 µM) was the least that counted as inhibitory (MIC).

The next data set concerns Staphylococcus aureus. Kind of data set: Antibacterial activity against Staphylococcus aureus harbouring GyrA D83N mutant by CLSI method. In kind it is functional.
Conditions: not given
For the compound `O=c1ccc2ccc(F)c3c2n1CC3C[C@H]1OC[C@H](NCc2cc3c(nn2)OCCO3)CO1` (stereo not given in full), the MIC was more than 8 µg/mL.

For another data set, the target named is DNA gyrase (Staphylococcus aureus, UniProt P0A0K8+P20831). Kind of data set: Inhibition of Staphylococcus aureus DNA gyrase supercoiling activity incubated for 25 min by ethidium bromide/bromophenol blue staining based agarose gel electrophoresis analysis. The class given is protein-complex assay.
Conditions: not given
In the case of `O=c1ccc2ccc(F)c3c2n1CC3C[C@H]1OC[C@H](NCc2cc3c(nn2)OCCO3)CO1` (stereo not given in full), the IC50 is 3.5 µM.

The target of the next data set is Topoisomerase IV (Staphylococcus aureus, UniProt P0C1S7+P0C1U9). Kind of data set: Inhibition of Staphylococcus aureus DNA topoisomerase 4 decatenation activity using kDNA as substrate incubated for 10 to 20 min by ethidium bromide/bromophenol blue staining based agarose gel electrophoresis analysis. In kind it is protein-complex assay.
Conditions: not given
Compound `O=c1ccc2ccc(F)c3c2n1CC3C[C@H]1OC[C@H](NCc2cc3c(nn2)OCCO3)CO1` (stereo not given in full) showed an IC50 of 9.7 µM.

In another data set the test system is Staphylococcus aureus. Kind of data set: Selectivity ratio of IC50 for inhibition of Staphylococcus aureus DNA topoisomerase 4 decatenation activity to IC50 for inhibition of Staphylococcus aureus DNA gyrase supercoiling activity.
Conditions: not given
As for `O=c1ccc2ccc(F)c3c2n1CC3C[C@H]1OC[C@H](NCc2cc3c(nn2)OCCO3)CO1` (stereo not given in full), the Ratio IC50 was determined as 2.8.

In the next data set the test system is Neisseria gonorrhoeae. Kind of data set: Antimicrobial activity against Neisseria gonorrhoeae G strain harbouring type 2 topoisomerase GyrA S91F and ParE G410V mutant incubated for 20 to 24 hrs by CLSI protocol based broth microdilution method. The class given is functional. To be noted: time 20-24 hrs. In general terms: Dilution methods test growth across graded concentrations, often in twofold steps.
Consider `COc1ccc2ncc(F)c(C[C@H](O)[C@H]3OC[C@H](NCc4ccc5c(n4)NC(=O)CS5)CO3)c2n1`, for which the MIC was not above 0.03 µg/mL.

In turn, `O=c1ccc2ccc(F)c3c2n1CC3C[C@H]1OC[C@H](NCc2cc3c(nn2)OCCO3)CO1` (stereo not given in full) registered an MIC of more than 32 µg/mL.

The next data set relates to Neisseria gonorrhoeae. Kind of data set: Antimicrobial activity against wild type Neisseria gonorrhoeae ATCC 49226 incubated for 20 to 24 hrs by CLSI protocol based broth microdilution method. In kind it is functional. The settings on record: time 20-24 hrs.
With `COc1ccc2ncc(F)c(C[C@H](O)[C@H]3OC[C@H](NCc4ccc5c(n4)NC(=O)CS5)CO3)c2n1`, the MIC was not above 0.03 µg/mL.

In turn, `O=c1ccc2ccc(F)c3c2n1CC3C[C@H]1OC[C@H](NCc2cc3c(nn2)OCCO3)CO1` (stereo not given in full) returned an MIC of 32 µg/mL (≈ 70.4 µM).

A further data set concerns Neisseria gonorrhoeae. Kind of data set: Antimicrobial activity against wild type Neisseria gonorrhoeae F strain incubated for 20 to 24 hrs by CLSI protocol based broth microdilution method. The class given is functional. The settings on record: time 20-24 hrs.
`COc1ccc2ncc(F)c(C[C@H](O)[C@H]3OC[C@H](NCc4ccc5c(n4)NC(=O)CS5)CO3)c2n1` had an MIC not above 0.03 µg/mL.

Turning to `O=c1ccc2ccc(F)c3c2n1CC3C[C@H]1OC[C@H](NCc2cc3c(nn2)OCCO3)CO1` (stereo not given in full), the MIC is 16 µg/mL (≈ 35.2 µM).

In another data set the test system is Neisseria gonorrhoeae. Kind of data set: Antimicrobial activity against Neisseria gonorrhoeae K strain harbouring type 2 topoisomerase GyrA S91F, D95N and ParC S87R, S88P mutant incubated for 20 to 24 hrs by CLSI protocol based broth microdilution method. In kind it is functional. To be noted: time 20-24 hrs.
Regarding `COc1ccc2ncc(F)c(C[C@H](O)[C@H]3OC[C@H](NCc4ccc5c(n4)NC(=O)CS5)CO3)c2n1`, the MIC is not above 0.03 µg/mL.

`O=c1ccc2ccc(F)c3c2n1CC3C[C@H]1OC[C@H](NCc2cc3c(nn2)OCCO3)CO1` (stereo not given in full) showed an MIC of more than 32 µg/mL.

Another data set relates to Neisseria gonorrhoeae. Kind of data set: Antimicrobial activity against wild type Neisseria gonorrhoeae O strain incubated for 20 to 24 hrs by CLSI protocol based broth microdilution method. The class given is functional. To be noted: time 20-24 hrs.
In turn, `COc1ccc2ncc(F)c(C[C@H](O)[C@H]3OC[C@H](NCc4ccc5c(n4)NC(=O)CS5)CO3)c2n1` had an MIC not above 0.03 µg/mL.

`O=c1ccc2ccc(F)c3c2n1CC3C[C@H]1OC[C@H](NCc2cc3c(nn2)OCCO3)CO1` (stereo not given in full) came in with an MIC of 32 µg/mL (≈ 70.4 µM).

Another data set deals with Neisseria gonorrhoeae. Kind of data set: Antimicrobial activity against wild type Neisseria gonorrhoeae P strain incubated for 20 to 24 hrs by CLSI protocol based broth microdilution method. In kind it is functional. The settings on record: time 20-24 hrs.
In the case of `COc1ccc2ncc(F)c(C[C@H](O)[C@H]3OC[C@H](NCc4ccc5c(n4)NC(=O)CS5)CO3)c2n1`, the MIC was not above 0.03 µg/mL.

As to `O=c1ccc2ccc(F)c3c2n1CC3C[C@H]1OC[C@H](NCc2cc3c(nn2)OCCO3)CO1` (stereo not given in full), the MIC was found to be 32 µg/mL (≈ 70.4 µM).

The next data set deals with Neisseria gonorrhoeae. Kind of data set: Antimicrobial activity against wild type Neisseria gonorrhoeae V strain harbouring type 2 topoisomerase GyrA S91F, D95G and ParC S87R mutant incubated for 20 to 24 hrs by CLSI protocol based broth microdilution method. The class given is functional. To be noted: time 20-24 hrs.
The compound `COc1ccc2ncc(F)c(C[C@H](O)[C@H]3OC[C@H](NCc4ccc5c(n4)NC(=O)CS5)CO3)c2n1` gave an MIC not above 0.03 µg/mL.

As for `O=c1ccc2ccc(F)c3c2n1CC3C[C@H]1OC[C@H](NCc2cc3c(nn2)OCCO3)CO1` (stereo not given in full), the MIC is 32 µg/mL (≈ 70.4 µM).

A further data set has as its system Neisseria gonorrhoeae. Kind of data set: Antimicrobial activity against wild type Neisseria gonorrhoeae Y strain harbouring type 2 topoisomerase GyrA S91F, D95G and ParC S87R mutant incubated for 20 to 24 hrs by CLSI protocol based broth microdilution method. In kind it is functional. The settings on record: time 20-24 hrs.
The compound `COc1ccc2ncc(F)c(C[C@H](O)[C@H]3OC[C@H](NCc4ccc5c(n4)NC(=O)CS5)CO3)c2n1` returned an MIC not above 0.03 µg/mL.

Compound `O=c1ccc2ccc(F)c3c2n1CC3C[C@H]1OC[C@H](NCc2cc3c(nn2)OCCO3)CO1` (stereo not given in full) returned an MIC of 32 µg/mL (≈ 70.4 µM).

In a further data set the test system is Neisseria gonorrhoeae. Kind of data set: Antimicrobial activity against wild type Neisseria gonorrhoeae ATCC 49226 incubated for 20 hrs by agar dilution method. The class given is functional.
Conditions: not given
A general note: Agar dilution tests growth on a series of plates holding different concentrations.
The compound `COc1ccc2ncc(F)c(C[C@H](O)[C@H]3OC[C@H](NCc4ccc5c(n4)NC(=O)CS5)CO3)c2n1` gave an MIC of 0.25 µg/mL (≈ 0.498 µM).

The subject of a further data set is Neisseria gonorrhoeae. Kind of data set: Antimicrobial activity against Neisseria gonorrhoeae G strain harbouring type 2 topoisomerase GyrA S91F and ParE G410V mutant incubated for 20 hrs by agar dilution method.
Conditions: not given
In kind it is functional.
`COc1ccc2ncc(F)c(C[C@H](O)[C@H]3OC[C@H](NCc4ccc5c(n4)NC(=O)CS5)CO3)c2n1` gave an MIC of 1 µg/mL (≈ 1.99 µM).

The next data set has as its system Neisseria gonorrhoeae. Kind of data set: Antimicrobial activity against Neisseria gonorrhoeae M strain harbouring type 2 topoisomerase GyrA S91F,D95G mutant incubated for 20 hrs by agar dilution method. In kind it is functional.
Conditions: not given
`COc1ccc2ncc(F)c(C[C@H](O)[C@H]3OC[C@H](NCc4ccc5c(n4)NC(=O)CS5)CO3)c2n1` had an MIC of 0.5 µg/mL (≈ 0.997 µM).

For another data set, the system named is Neisseria gonorrhoeae. Kind of data set: Antimicrobial activity against Neisseria gonorrhoeae L strain harbouring type 2 topoisomerase GyrA S91F,D95N and ParC D86N,S88P mutant incubated for 20 hrs by agar dilution method. In kind it is functional.
Conditions: not given
Turning to `COc1ccc2ncc(F)c(C[C@H](O)[C@H]3OC[C@H](NCc4ccc5c(n4)NC(=O)CS5)CO3)c2n1`, the MIC worked out at 1 µg/mL (≈ 1.99 µM).

Test system in a further data set: not listed separately
Kind of data set: Metabolic stability in mouse liver microsomes assessed as half life. In kind it is ADME, Microsome.
Conditions: not given
For the compound `O=c1ccc2ccc(F)c3c2n1CC3C[C@H]1OC[C@H](NCc2cc3c(nn2)OCCO3)CO1` (stereo not given in full), the half-life – broadly, how long it takes for the measured level to halve – was found to be 1.7 h.

Another data set deals with hERG (KCNH2) (Homo sapiens, UniProt Q12809). Kind of data set: Inhibition of hERG cardiac ion channel at 200 uM relative to control.
Conditions: not given
The class given is toxicity. Put shortly:
as §1
Consider `O=c1ccc2ccc(F)c3c2n1CC3C[C@H]1OC[C@H](NCc2cc3c(nn2)OCCO3)CO1` (stereo not given in full), for which the inhibition (in general, the share of the control response that was lost under treatment) at 200 µM was determined as 21%.

Test system in the next data set: not listed separately
Kind of data set: Cytotoxicity activity against human K562 cells assessed as inhibition of cellular growth.
Conditions: not given
In kind it is toxicity, cell-based. Put shortly:
(§2)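 Human K562 leukemia cells were tested alongside K/VP.5, an etoposide-resistant clonal subline derived from them that has reduced levels of human topoisomerase IIα. Cell growth inhibition was expressed as an IC50.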
As to `O=c1ccc2ccc(F)c3c2n1CC3C[C@H]1OC[C@H](NCc2cc3c(nn2)OCCO3)CO1` (stereo not given in full), the IC50 worked out at 156 µM.

Test system in the next data set: not listed separately
Kind of data set: Cytotoxicity activity against human K/VP.5 cells assessed as inhibition of cellular growth.
Conditions: not given
The class given is toxicity, cell-based. The gist of the method:
as §2
Regarding `O=c1ccc2ccc(F)c3c2n1CC3C[C@H]1OC[C@H](NCc2cc3c(nn2)OCCO3)CO1` (stereo not given in full), the IC50 was 171 µM.

Biological target in another data set: not listed separately
Kind of data set: Inhibition of Neisseria gonorrhoeae DNA gyrase supercoiling activity incubated for 25 min by ethidium bromide/bromophenol blue staining based agarose gel electrophoresis analysis.
Conditions: not given
Put shortly:
(§3)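 The N. gonorrhoeae enzymes were assayed separately: supercoiling by DNA gyrase, and decatenation of kDNA by topoisomerase IV. Concentration–response data were collected over at least three independent experiments and summarized with standard deviation, and IC50 values were derived.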
`COc1ccc2ncc(F)c(C[C@H](O)[C@H]3OC[C@H](NCc4ccc5c(n4)NC(=O)CS5)CO3)c2n1` registered an IC50 of 0.39 µM.

Biological target in another data set: not listed separately
Kind of data set: Inhibition of Neisseria gonorrhoeae DNA topoisomerase 4 decatenation activity using kDNA as substrate incubated for 10 to 20 min by ethidium bromide/bromophenol blue staining based agarose gel electrophoresis analysis.
Conditions: not given
Put shortly: as §3
`COc1ccc2ncc(F)c(C[C@H](O)[C@H]3OC[C@H](NCc4ccc5c(n4)NC(=O)CS5)CO3)c2n1` had an IC50 of 3.6 µM.

Values taken from ChEMBL document CHEMBL5131562, “1,3-Dioxane-Linked Novel Bacterial Topoisomerase Inhibitors: Expanding Structural Diversity and the Antibacterial Spectrum” (ACS Med Chem Lett, 2022).
